Active and inactive are the calls of the source. The rule behind the calls is not given here.
How the values were obtained:
PC-3 [1] = test: Antiproliferative activity against human PC3 cells assessed as reduction in cell viability at 10 uM incubated for 48 hrs in presence of Cu2+ ion by MTT assay; type: functional, cell-based
Method in brief: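 LN229 and PC3 cells plated, then 24 h later given 10 µM compound with or without 15 µM ZnCl2, CuCl2, FeCl2 or FeCl3 for 48 h. Medium replaced, MTT (12 mM solution) added for 4 h, formazan dissolved in DMSO, absorbance read at 540 nm. Percent viable versus untreated; mean ± SD of three experiments in triplicate.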

Jurkat = test: Cell cycle arrest in human Jurkat cells assessed as increase in cell accumulation at G0/G1 phase at 10 uM incubated for 24 hrs by propidium iodide staining based flow cytometry analysis; type: functional
PC-3 [2] = test: Induction of apoptosis in human PC3 cells assessed as necrotic cells at 10 uM incubated for 72 hrs by annexin V-FITC and propidium iodide staining based flow cytometry analysis (reference value: 0.30 %); type: functional
PC-3 [3] = test: Antiproliferative activity against human PC3 cells assessed as reduction in cell viability incubated for 48 hrs by cell titer-glo assay; type: functional, cell-based; conditions: PC-3, 48 h
Method in brief: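 Dose-response: cells plated, treated 24 h later for 48 h, then ATP measured by CellTiter-Glo luminescence. IC50 given as mean ± SD from three independent experiments, each in triplicate. Fibroblasts came from individuals. Cells were kept in RPMI or DMEM with 10% heat-inactivated FBS and penicillin/streptomycin at 37 °C, 5% CO2.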

SW480 = test: Antiproliferative activity against human SW480 cells assessed as reduction in cell viability at 10 uM incubated for 48 hrs by cell titer-glo assay; type: functional, cell-based
Method in brief: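 Cells plated and treated 24 h later with 10 µM compound for 48 h; viable cells quantified by CellTiter-Glo ATP luminescence. Expressed as percentage of viable cells relative to untreated; mean ± SD of three independent experiments, each in triplicate.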

PC-3 [4] = test: Induction of cellular senescence in human PC3 cells assessed as flattened cells at 10 uM incubated for 24 hrs by phase contrast microscopy; type: functional, cell-based
Method in brief: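 LN229 and PC3 cells, 12×10^4 per well in 6-well plates, treated with 10 µM compound for 24 h. Senescence-associated β-gal staining: fixed in 2% formaldehyde/0.2% glutaraldehyde for 10 min at RT, stained with 1 mg/mL X-gal at 37 °C for 24 h without CO2. Blue cells counted in at least 10 fields at 10x and given as percent of total; four independent experiments. Morphology viewed by phase contrast at ×100.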

[5] = Metal chelating activity assessed as Zn2+-compound complex formation by measuring stability constant for ZnL(OH) in 0.15M NaCl and hydroalcoholic solutions (H2O/EtOH 70:30) at 298.1K by potentiometric titration analysis
Method in brief: (§1)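 Glass-electrode potentiometric titration with an Ag/AgCl reference in saturated KCl. The electrode was calibrated as an [H+] probe against standardized HCl with CO₂-free NaOH, using Gran's method (pKw 13.73(1)). Range was pH 2.0–11.0, with metal and ligand at 1×10⁻³ to 5×10⁻³ M in 1:1 ratio. At least two curves per compound were merged and fitted with HYPERQUAD.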

[6] = Metal chelating activity assessed as Zn2+-compound complex formation by measuring stability constant for ZnL(OH) using pre-Zn2+-complexed compound (ZnL) in 0.15M NaCl and hydroalcoholic solutions (H2O/EtOH 70:30) at 298.1K by potentiometric titration analysis; method in brief: as §1
LN-229 [7] = test: Cell cycle arrest in human LN229 cells assessed as cell accumulation at G1 phase at 10 uM incubated for 24 hrs by propidium iodide staining based flow cytometry analysis relative to control; type: functional
PC-3 [8] = test: Cell cycle arrest in human PC3 cells assessed as cell accumulation at S phase at 10 uM incubated for 48 hrs by propidium iodide staining based flow cytometry analysis relative to control; type: functional
LN-229 [9] = test: Cell cycle arrest in human LN229 cells assessed as cell accumulation at S phase at 10 uM incubated for 48 hrs by propidium iodide staining based flow cytometry analysis relative to control; type: functional
[10] = Metal chelating activity assessed as Zn2+-compound complex formation by measuring stability constant for ZnL in 0.15M NaCl and hydroalcoholic solutions (H2O/EtOH 70:30) at 298.1K by potentiometric titration analysis; method in brief: as §1
PC-3 [11] = test: Induction of apoptosis in human PC3 cells assessed as late apoptotic cells at 10 uM incubated for 24 hrs by annexin V-FITC and propidium iodide staining based flow cytometry analysis (reference value: 0.52 %); type: functional
PC-3 [12] = test: Induction of apoptosis in human PC3 cells assessed as increase in early and late apoptotic cells at 10 uM incubated for 72 hrs by annexin V-FITC and propidium iodide staining based flow cytometry analysis relative to control; type: functional
[13] = Metal chelating activity assessed as Zn2+-compound complex formation by measuring stability constant for ZnL(OH) in 0.15M NaCl at 298.1K by potentiometric titration analysis; method in brief: as §1
[14] = Metal chelating activity assessed as Zn2+-compound complex formation by measuring stability constant for ZnL(OH) using pre-Zn2+-complexed compound (ZnL) in 0.15M NaCl at 298.1K by potentiometric titration analysis; method in brief: as §1
[15] = Metal chelating activity assessed as Zn2+-compound complex formation by measuring stability constant for ZnHL in 0.15M NaCl at 298.1K by potentiometric titration analysis; method in brief: as §1
[16] = Metal chelating activity assessed as Zn2+-compound complex formation by measuring stability constant for ZnHL using pre-Zn2+-complexed compound (ZnL) in 0.15M NaCl at 298.1K by potentiometric titration analysis; method in brief: as §1
[17] = Metal chelating activity assessed as Zn2+-compound complex formation by measuring stability constant for ZnL in 0.15M NaCl at 298.1K by potentiometric titration analysis; method in brief: as §1

IC50 (PC-3 [3]) [µM]	log K [5]	log K [6]	log K [10]	log K [13]	log K [14]	log K [15]	log K [16]	log K [17]	SMILES	Activity (PC-3 [1])	Activity (Jurkat)	Activity (PC-3 [2]) [%]	Activity (SW480)	Activity (PC-3 [4])	Activity (LN-229 [7]) [%]	Activity (PC-3 [8]) [%]	Activity (LN-229 [9]) [%]	Activity (PC-3 [11]) [%]	fold change (FC) (PC-3 [12])
11.2	2.81	-10.6	13.4						CN(CCNCc1ccccn1)CCNCc1ccccn1	inactive	Active	3.5	Active	Active	62.1	7.2	13.5	2.13	30
11				2.25	-10.8	16.7	3.65	13	c1ccc(CNCCN(CCNCc2ccccn2)Cc2ccc3ccccc3c2)nc1	inactive	Active	2.32	Active	Active	63.1	7.7	10.8	2.17	30

From ChEMBL document CHEMBL4376884, “Toward a Rational Design of Polyamine-Based Zinc-Chelating Agents for Cancer Therapies” (J Med Chem, 2020)
